The source of these data is ChEMBL document CHEMBL4024790 (J Med Chem, 2018).

Activity calls are given as the source filed them. No cut-off for these calls is given here.

A short description of data set [1]: AUC (0 to infinity) in Wistar Han rat at 1 mg/kg, iv by LC-MS/MS analysis. Format: ADME, organism-based. Details: dose 1 mg/kg, time infinity, route intravenous. Particulars: in vivo. The method, boiled down:
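Male Wistar-Han rats received a single IV dose as a solution in 20% (w/v) sulfobutylether-β-cyclodextrin with hydrochloric acid. Blood was drawn by carotid artery cannula into K2EDTA at set times from 2 min to 24 h. Plasma was acetonitrile-precipitated with internal standard and run by positive-ESI LC-MS/MS against standards of 0.61–625 ng/mL. AUC was extrapolated from time 0 to infinity.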

The species entered for data set [2] is Mus musculus. The experiment in a line: Increase in cGMP level in CD-1 mouse brain hippocampus by immunoassay. The format is functional. In outline: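 CD-1 mice given compound; brains fixed by focused microwave irradiation, and cortex, striatum and hippocampus dissected and homogenized in 0.5 N HCl, then centrifuged. cGMP in the supernatant measured by enzyme immunoassay. Unbound brain concentration taken from satellite animals. Dose-response and time-course data combined, and a linear Cbu–cGMP model fitted. The Cbu E50 is the projected Cbu giving a 50% rise in cGMP. Statistics by one-way ANOVA with Fisher's PLSD, p<0.05.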

For a further data set, the target named is T1, Cytochrome P450 1A2 (Homo sapiens, UniProt P05177).
T1 sequence (P05177 whole entry): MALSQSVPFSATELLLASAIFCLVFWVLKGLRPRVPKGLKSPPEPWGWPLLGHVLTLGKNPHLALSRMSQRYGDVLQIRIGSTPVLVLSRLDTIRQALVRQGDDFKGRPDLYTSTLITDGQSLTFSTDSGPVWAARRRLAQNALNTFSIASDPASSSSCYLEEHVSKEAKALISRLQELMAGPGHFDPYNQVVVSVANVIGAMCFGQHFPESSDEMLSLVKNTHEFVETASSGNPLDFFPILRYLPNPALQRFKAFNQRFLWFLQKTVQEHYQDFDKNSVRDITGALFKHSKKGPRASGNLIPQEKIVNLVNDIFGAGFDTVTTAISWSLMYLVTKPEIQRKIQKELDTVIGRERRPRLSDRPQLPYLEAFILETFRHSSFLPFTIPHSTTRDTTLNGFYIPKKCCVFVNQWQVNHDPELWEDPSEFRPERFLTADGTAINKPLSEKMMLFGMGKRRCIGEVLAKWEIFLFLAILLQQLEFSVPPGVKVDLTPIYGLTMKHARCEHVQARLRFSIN
The experiment in a line: Time-dependant inhibition of recombinant human CYP1A2. The format is ADME. To be noted: recombinant enzyme.

Data set [3] deals with Canis familiaris. The data set is described as follows: Toxicity in dog assessed as effect on vasculature up to 15 mg/kg/day, po for 14 days by microscopic method. Format: organism-based, Canis lupus familiaris. To be noted: in vivo, 336 h.
Data set [4] is described as follows: AUC (0 to infinity) in Wistar Han rat at 5 mg/kg, po administered via gavage by LC-MS/MS analysis. Format: ADME, organism-based. Details: dose 5 mg/kg, route oral, time infinity. To be noted: in vivo.
For data set [5], the species on record is Mus musculus. The data set is described as follows: Effect on cAMP level in CD-1 mouse brain hippocampus by immunoassay. The format is functional. In outline:
(§1)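 CD-1 mice dosed SC (solution in 20% SBE-β-CD with 2 molar equivalents 1N HCl, 1 mL/kg); euthanized by focused microwave irradiation of brain; cortex, striatum, hippocampus homogenized in 0.5 N HCl, centrifuged; cyclic nucleotides in supernatant by enzyme immunoassay. Unbound brain exposure from satellite animals; dose-response and time-course data combined with linear model; one-way ANOVA with Fisher's PLSD.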
In general terms: Cyclic AMP is a second messenger, typically raised through Gs and lowered through Gi signalling.

For a further data set, the target named is T2, Aldehyde oxidase (Homo sapiens, UniProt Q06278).
T2 sequence (Q06278 whole entry): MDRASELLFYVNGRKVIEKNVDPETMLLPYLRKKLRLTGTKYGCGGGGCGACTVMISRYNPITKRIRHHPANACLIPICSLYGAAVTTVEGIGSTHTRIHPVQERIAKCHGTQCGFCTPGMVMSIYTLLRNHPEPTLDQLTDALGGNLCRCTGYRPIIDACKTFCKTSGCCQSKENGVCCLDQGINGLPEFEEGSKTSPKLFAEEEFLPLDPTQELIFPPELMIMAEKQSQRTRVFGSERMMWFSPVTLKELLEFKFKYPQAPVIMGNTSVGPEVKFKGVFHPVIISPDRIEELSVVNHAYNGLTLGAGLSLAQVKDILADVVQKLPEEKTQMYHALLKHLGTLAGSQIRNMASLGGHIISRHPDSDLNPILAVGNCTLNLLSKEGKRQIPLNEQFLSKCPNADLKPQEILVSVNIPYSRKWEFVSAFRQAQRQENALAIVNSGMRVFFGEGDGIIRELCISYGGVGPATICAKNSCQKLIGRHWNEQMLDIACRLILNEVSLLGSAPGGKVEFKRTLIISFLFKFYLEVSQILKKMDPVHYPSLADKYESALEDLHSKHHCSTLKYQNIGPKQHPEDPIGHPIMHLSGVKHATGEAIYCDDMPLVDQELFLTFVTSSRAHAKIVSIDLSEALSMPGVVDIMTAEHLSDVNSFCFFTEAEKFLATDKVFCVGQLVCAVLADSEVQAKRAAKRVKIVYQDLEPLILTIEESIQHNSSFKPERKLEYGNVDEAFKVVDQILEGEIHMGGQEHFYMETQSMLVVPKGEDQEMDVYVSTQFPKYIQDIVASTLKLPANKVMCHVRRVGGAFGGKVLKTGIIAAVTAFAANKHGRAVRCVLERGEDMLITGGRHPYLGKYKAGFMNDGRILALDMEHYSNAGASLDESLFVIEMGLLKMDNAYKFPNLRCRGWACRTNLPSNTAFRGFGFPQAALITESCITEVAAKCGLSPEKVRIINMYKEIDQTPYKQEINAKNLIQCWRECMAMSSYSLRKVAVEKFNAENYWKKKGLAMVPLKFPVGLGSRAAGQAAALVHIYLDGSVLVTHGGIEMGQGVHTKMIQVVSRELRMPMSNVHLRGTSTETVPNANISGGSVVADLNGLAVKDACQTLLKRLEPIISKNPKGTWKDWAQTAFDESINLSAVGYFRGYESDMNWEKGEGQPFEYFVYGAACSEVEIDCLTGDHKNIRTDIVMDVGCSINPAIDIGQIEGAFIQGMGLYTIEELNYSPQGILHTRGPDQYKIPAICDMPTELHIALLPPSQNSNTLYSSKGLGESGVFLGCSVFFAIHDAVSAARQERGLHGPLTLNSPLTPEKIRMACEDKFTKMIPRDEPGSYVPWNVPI
The experiment in a line: Drug metabolism assessed as aldehyde oxidase (unknown origin)-mediated metabolite formation. Format: ADME.

A short description of data set [6]: Oral bioavailability in Wistar Han rat at 5 mg/kg administered via gavage by LC-MS/MS analysis. The format is ADME, organism-based. To be noted: in vivo.
A further data set deals with Rattus norvegicus. The data set is described as follows: Cardiotoxicity in rat at 5 to 250 mg/kg/day, po up to 15 days by microscopic method. The format is toxicity, organism-based. To be noted: in vivo, 360 h. The method, boiled down:
(§2)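 Exploratory rat toxicity study, oral dosing at 5, 50 and 250 mg/kg/day for up to 15 days, with microscopic examination of heart and vasculature and measurement of plasma and brain exposure.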

The species named for data set [7] is Canis familiaris. The data set is described as follows: Cardiotoxicity in dog up to 1 month by microscopic method. Format: toxicity, Canis lupus familiaris.
The species named for data set [8] is Mus musculus. The data set is described as follows: Increase in cGMP level in CD-1 mouse brain cortex by immunoassay. Format: functional. The method, boiled down: as §1
The subject of another data set is Plasma. The experiment in a line: Drug uptake in rat plasma at 5 to 250 mg/kg/day, po up to 15 days by microscopic method. The format is ADME, organism-based. To be noted: in vivo, 360 h. The method, boiled down: as §2

Broadly, the AUC(0-inf) is total exposure, with the tail of the curve extrapolated. The bioavailability is dose-corrected exposure relative to a reference, in per cent. With `Cc1nc(-c2cnn(C)c2-c2ccc(C(F)(F)F)cn2)c2c(N3CCC3)ncnn12` [PF-05180999], the AUC(0-inf) in data set [1] was determined as 141 ng·h/mL; in data set [4] it was 312 ng·h/mL. The Activity result in the data set listed under Mus musculus [2] was “Dose-dependent effect”; with Canis familiaris [3], “Non-Toxic”; in the data set on Rattus norvegicus, “Non-Toxic”; in the data set listed under Canis familiaris [7], “Non-Toxic”; in the data set filed under Mus musculus [8], “Dose-dependent effect”. Besides, the TDI entry at Cytochrome P450 1A2 is given as “Not Active”. Also, the result in the data set filed under Mus musculus [5] was inactive. The Drug metabolism entry at Aldehyde oxidase is given as “Metabolite_Notdetected”. This compound gave a bioavailability in data set [6] of 44%. Also, the Drug uptake entry with Plasma is recorded as “Active”.
